In brackets after ≈: the same amount, converted by molar mass.
Columns and labels:
[1] = tested on: Salmonella typhimurium; experiment: Antibacterial activity against Salmonella Typhimurium ATCC 13311 after 24 hrs by micro dilution method; assay type: functional, Salmonella enterica subsp. enterica serovar Typhimurium; settings: Salmonella enterica, ATCC 13311, 24 h
Method in brief: (§1)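 Microdilution MIC in 96-well plates. Bacterial suspensions adjusted in sterile saline to 1.0 × 10^5 CFU/ml, giving 1.0 × 10^4 cfu per well in LB broth. Compounds tested at up to 1 mg/ml. Plates incubated 24 h. MIC taken as the lowest concentration with no visible growth under a binocular microscope. OD at 655 nm was also read against a blank and the positive control. Streptomycin and ampicillin were the positive controls.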

[2] = tested on: Talaromyces funiculosus; experiment: Antifungal activity against Penicillium funiculosum ATCC 36839 after 72 hrs by serial dilution method; assay type: functional; settings: ATCC 36839, 72 h
Method in brief: (§2)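 Modified microdilution MIC. Spores were washed from malt agar cultures with sterile 0.85% saline containing 0.1% Tween 80 and adjusted to about 1.0 × 10^5 per 100 µl well in malt broth. Compounds were dissolved in DMSO (1 mg/ml). Plates incubated 72 h at 28 °C. MIC is the lowest concentration with no visible growth under a binocular microscope. Bifonazole and ketoconazole were the references.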

[3] = tested on: Listeria monocytogenes; experiment: Antibacterial activity against Listeria monocytogenes NCTC 7973 treated for 24 hrs followed by sub-cultivated for 72 hrs by micro dilution method; assay type: functional
Method in brief: (§3)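 2 µl from each well was serially subcultured into 100 µl fresh broth per well and incubated a further 72 h. MBC is the lowest concentration with no visible growth, taken as 99.5% killing of the original inoculum. Streptomycin and ampicillin were the positive controls.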

[4] = tested on: Enterobacter cloacae; experiment: Antibacterial activity against Enterobacter cloacae human isolate after 24 hrs by micro dilution method; assay type: functional; method in brief: as §1
[5] = tested on: Talaromyces funiculosus; experiment: Antifungal activity against Penicillium funiculosum ATCC 36839 treated for 72 hrs followed by sub-cultivated for 5 days by serial dilution method; assay type: functional
Method in brief: (§4)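 MFC obtained after the 72 h, 28 °C malt-broth microdilution (spore inoculum about 1.0 × 10^5 per well, compounds from 1 mg/ml DMSO). 2 µl was serially subcultured into 100 µl broth per well and incubated a further 5 days at 28 °C. MFC is the lowest concentration with no visible growth, taken as 99.5% killing of the original inoculum.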

[6] = tested on: Micrococcus flavus; experiment: Antibacterial activity against Micrococcus flavus ATCC 10240 after 24 hrs by micro dilution method; assay type: functional; settings: ATCC 10240, 24 h; method in brief: as §1
[7] = tested on: Penicillium ochrochloron; experiment: Antifungal activity against Penicillium ochrochloron ATCC 9112 treated for 72 hrs followed by sub-cultivated for 5 days by serial dilution method; assay type: functional; method in brief: as §4
[8] = tested on: Salmonella typhimurium; experiment: Antibacterial activity against Salmonella Typhimurium ATCC 13311 treated for 24 hrs followed by sub-cultivated for 72 hrs by micro dilution method; assay type: functional, Salmonella enterica subsp. enterica serovar Typhimurium; settings: Salmonella enterica; method in brief: as §3
[9] = tested on: Trichoderma viride; experiment: Antifungal activity against Trichoderma viride IAM 5061 treated for 72 hrs followed by sub-cultivated for 5 days by serial dilution method; assay type: functional; method in brief: as §4
[10] = tested on: Penicillium ochrochloron; experiment: Antifungal activity against Penicillium ochrochloron ATCC 9112 after 72 hrs by serial dilution method; assay type: functional; settings: ATCC 9112, 72 h; method in brief: as §2
[11] = tested on: Aspergillus niger; experiment: Antifungal activity against Aspergillus niger ATCC 6275 after 72 hrs by serial dilution method; assay type: functional; settings: ATCC 6275, 72 h; method in brief: as §2
[12] = tested on: Staphylococcus aureus; experiment: Antibacterial activity against Staphylococcus aureus ATCC 6538 after 24 hrs by micro dilution method; assay type: functional; settings: ATCC 6538, 24 h; method in brief: as §1
[13] = tested on: Bacillus cereus; experiment: Antibacterial activity against Bacillus cereus clinical isolate after 24 hrs by micro dilution method; assay type: functional; method in brief: as §1
[14] = tested on: Aspergillus flavus; experiment: Antifungal activity against Aspergillus flavus ATCC 9643 treated for 72 hrs followed by sub-cultivated for 5 days by serial dilution method; assay type: functional; method in brief: as §4
[15] = tested on: Micrococcus flavus; experiment: Antibacterial activity against Micrococcus flavus ATCC 10240 treated for 24 hrs followed by sub-cultivated for 72 hrs by micro dilution method; assay type: functional; method in brief: as §3
[16] = tested on: Aspergillus fumigatus; experiment: Antifungal activity against Aspergillus fumigatus human isolate after 72 hrs by serial dilution method; assay type: functional; method in brief: as §2
[17] = tested on: Aspergillus fumigatus; experiment: Antifungal activity against Aspergillus fumigatus human isolate treated for 72 hrs followed by sub-cultivated for 5 days by serial dilution method; assay type: functional; method in brief: as §4
[18] = tested on: Aspergillus versicolor; experiment: Antifungal activity against Aspergillus versicolor ATCC 11730 treated for 72 hrs followed by sub-cultivated for 5 days by serial dilution method; assay type: functional; method in brief: as §4
[19] = tested on: Enterobacter cloacae; experiment: Antibacterial activity against Enterobacter cloacae human isolate treated for 24 hrs followed by sub-cultivated for 72 hrs by micro dilution method; assay type: functional; method in brief: as §3
[20] = tested on: Fulvia fulva; experiment: Antifungal activity against Fulvia fulva treated for 72 hrs followed by sub-cultivated for 5 days by serial dilution method; assay type: functional; method in brief: as §4
[21] = tested on: Aspergillus niger; experiment: Antifungal activity against Aspergillus niger ATCC 6275 treated for 72 hrs followed by sub-cultivated for 5 days by serial dilution method; assay type: functional; method in brief: as §4
[22] = tested on: Trichoderma viride; experiment: Antifungal activity against Trichoderma viride IAM 5061 after 72 hrs by serial dilution method; assay type: functional; settings: IAM 5061, 72 h; method in brief: as §2
[23] = tested on: Pseudomonas aeruginosa; experiment: Antibacterial activity against Pseudomonas aeruginosa ATCC 27853 treated for 24 hrs followed by sub-cultivated for 72 hrs by micro dilution method; assay type: functional; method in brief: as §3
[24] = tested on: Aspergillus flavus; experiment: Antifungal activity against Aspergillus flavus ATCC 9643 after 72 hrs by serial dilution method; assay type: functional; settings: ATCC 9643, 72 h; method in brief: as §2
[25] = tested on: Pseudomonas aeruginosa; experiment: Antibacterial activity against Pseudomonas aeruginosa ATCC 27853 after 24 hrs by micro dilution method; assay type: functional; settings: ATCC 27853, 24 h; method in brief: as §1
[26] = tested on: Escherichia coli; experiment: Antibacterial activity against Escherichia coli ATCC 35210 treated for 24 hrs followed by sub-cultivated for 72 hrs by micro dilution method; assay type: functional; method in brief: as §3
[27] = tested on: Listeria monocytogenes; experiment: Antibacterial activity against Listeria monocytogenes NCTC 7973 after 24 hrs by micro dilution method; assay type: functional; settings: NCTC 7973, 24 h; method in brief: as §1
[28] = tested on: Staphylococcus aureus; experiment: Antibacterial activity against Staphylococcus aureus ATCC 6538 treated for 24 hrs followed by sub-cultivated for 72 hrs by micro dilution method; assay type: functional; method in brief: as §3
[29] = tested on: Aspergillus versicolor; experiment: Antifungal activity against Aspergillus versicolor ATCC 11730 after 72 hrs by serial dilution method; assay type: functional; settings: ATCC 11730, 72 h; method in brief: as §2
[30] = tested on: Bacillus cereus; experiment: Antibacterial activity against Bacillus cereus clinical isolate treated for 24 hrs followed by sub-cultivated for 72 hrs by micro dilution method; assay type: functional; method in brief: as §3
[31] = tested on: Fulvia fulva; experiment: Antifungal activity against Fulvia fulva after 72 hrs by serial dilution method; assay type: functional; method in brief: as §2
[32] = tested on: Escherichia coli; experiment: Antibacterial activity against Escherichia coli ATCC 35210 after 24 hrs by micro dilution method; assay type: functional; settings: ATCC 35210, 24 h; method in brief: as §1

SMILES: CCCCn1c(Cc2cc(OC)c(OC)cc2S(=O)(=O)N(C)C)n[nH]c1=O
- MIC [1]: 500 µM (≈ 199 µg/mL)
- MIC [2]: 130 µM (≈ 51.8 µg/mL)
- MBC [3]: 380 µM (≈ 151 µg/mL)
- MIC [4]: 500 µM (≈ 199 µg/mL)
- MFC [5]: 250 µM (≈ 99.6 µg/mL)
- MIC [6]: 630 µM (≈ 251 µg/mL)
- MFC [7]: 380 µM (≈ 151 µg/mL)
- MBC [8]: 760 µM (≈ 303 µg/mL)
- MFC [9]: 60 µM (≈ 23.9 µg/mL)
- MIC [10]: 130 µM (≈ 51.8 µg/mL)
- MIC [11]: 130 µM (≈ 51.8 µg/mL)
- MIC [12]: 250 µM (≈ 99.6 µg/mL)
- MIC [13]: 250 µM (≈ 99.6 µg/mL)
- MFC [14]: 380 µM (≈ 151 µg/mL)
- MBC [15]: 630 µM (≈ 251 µg/mL)
- MIC [16]: 250 µM (≈ 99.6 µg/mL)
- MFC [17]: 250 µM (≈ 99.6 µg/mL)
- MFC [18]: 380 µM (≈ 151 µg/mL)
- MBC [19]: 760 µM (≈ 303 µg/mL)
- MFC [20]: 250 µM (≈ 99.6 µg/mL)
- MFC [21]: 380 µM (≈ 151 µg/mL)
- MIC [22]: 30 µM (≈ 12 µg/mL)
- MBC [23]: 380 µM (≈ 151 µg/mL)
- MIC [24]: 130 µM (≈ 51.8 µg/mL)
- MIC [25]: 380 µM (≈ 151 µg/mL)
- MBC [26]: 250 µM (≈ 99.6 µg/mL)
- MIC [27]: 380 µM (≈ 151 µg/mL)
- MBC [28]: 500 µM (≈ 199 µg/mL)
- MIC [29]: 130 µM (≈ 51.8 µg/mL)
- MBC [30]: 760 µM (≈ 303 µg/mL)
- MIC [31]: 250 µM (≈ 99.6 µg/mL)
- MIC [32]: 130 µM (≈ 51.8 µg/mL)

SMILES: COc1cc(Cc2n[nH]c(=O)n2C(C)(C)C)c(S(=O)(=O)N(C)C)cc1OC
- MIC [1]: 250 µM (≈ 99.6 µg/mL)
- MIC [2]: 130 µM (≈ 51.8 µg/mL)
- MBC [3]: 390 µM (≈ 155 µg/mL)
- MIC [4]: 250 µM (≈ 99.6 µg/mL)
- MFC [5]: 250 µM (≈ 99.6 µg/mL)
- MIC [6]: 390 µM (≈ 155 µg/mL)
- MFC [7]: 380 µM (≈ 151 µg/mL)
- MBC [8]: 250 µM (≈ 99.6 µg/mL)
- MFC [9]: 250 µM (≈ 99.6 µg/mL)
- MIC [10]: 250 µM (≈ 99.6 µg/mL)
- MIC [11]: 250 µM (≈ 99.6 µg/mL)
- MIC [12]: 390 µM (≈ 155 µg/mL)
- MIC [13]: 250 µM (≈ 99.6 µg/mL)
- MFC [14]: 380 µM (≈ 151 µg/mL)
- MBC [15]: 390 µM (≈ 155 µg/mL)
- MIC [16]: 250 µM (≈ 99.6 µg/mL)
- MFC [17]: 380 µM (≈ 151 µg/mL)
- MFC [18]: 380 µM (≈ 151 µg/mL)
- MBC [19]: 250 µM (≈ 99.6 µg/mL)
- MFC [20]: 250 µM (≈ 99.6 µg/mL)
- MFC [21]: 380 µM (≈ 151 µg/mL)
- MIC [22]: 30 µM (≈ 12 µg/mL)
- MBC [23]: 390 µM (≈ 155 µg/mL)
- MIC [24]: 250 µM (≈ 99.6 µg/mL)
- MIC [25]: 390 µM (≈ 155 µg/mL)
- MBC [26]: 250 µM (≈ 99.6 µg/mL)
- MIC [27]: 390 µM (≈ 155 µg/mL)
- MBC [28]: 390 µM (≈ 155 µg/mL)
- MIC [29]: 250 µM (≈ 99.6 µg/mL)
- MBC [30]: 780 µM (≈ 311 µg/mL)
- MIC [31]: 250 µM (≈ 99.6 µg/mL)
- MIC [32]: 130 µM (≈ 51.8 µg/mL)

Source: ChEMBL document CHEMBL1944580, “Synthesis of novel sulfonamide-1,2,4-triazoles, 1,3,4-thiadiazoles and 1,3,4-oxadiazoles, as potential antibacterial and antifungal agents. Biological evaluation and conformational analysis studies” (2012)
